{"data": "Measurements from different studies", "cell line": "MM1.S", "effect on": "cell growth or viability", "note": "Lines come from different studies, so protocols differ."}
{"Compound": "C=CC(=O)N1CCC[C@@H](n2nc(-c3ccc(Oc4ccccc4)cc3)c3c(N)ncnc32)C1", "conditions": "48 h", "endpoint": "GI50", "result": "7.56 µM"}
{"Compound": "CON(C)C(=O)N1N=C(c2cc(F)ccc2F)S[C@@]1(CCCN)c1ccccc1", "test": "ATP luminescence", "conditions": "72 h", "endpoint": "IC50", "result": "4.9 nM"}
{"Compound": "N[C@@H]1CCCN(c2c(/C=C3\\SC(=O)NC3=O)cccc2-c2ccccc2)C1", "test": "thymidine uptake", "conditions": "72 h", "endpoint": "GI50", "result": "0.711 µM"}
{"Compound": "O=C(C[C@@H](C(F)F)n1ccc(F)n1)N1CCC(O)(Cn2cnc3c(cnn3-c3ccc(F)cc3)c2=O)CC1", "test": "ATP luminescence", "conditions": "5 days", "endpoint": "IC50", "result": "33 nM"}
{"Compound": "CCOC(=O)C1=C(C)NC(=S)NC1c1cccc(O)c1 (centres unmarked)", "test": "ATP luminescence", "conditions": "72 h", "endpoint": "IC50", "result": "144000 nM"}
{"Compound": "CC(C)C[C@H](NC(=O)[C@H](Cc1ccccc1)NC(=O)c1cnccn1)B(O)O", "test": "ATP luminescence", "endpoint": "EC50", "result": "1.5 nM"}
{"Compound": "CCS(=O)(=O)Nc1ccc(Oc2ccc(Cl)cc2)c(-c2cn(C)c(=O)c3ccccc23)c1", "test": "resazurin", "conditions": "72 h", "endpoint": "IC50", "result": "3.5 nM"}
{"Compound": "CC(C)C[C@H](NC(=O)[C@H](Cc1ccccc1)NC(=O)c1cnccn1)B(O)O", "test": "ATP luminescence", "conditions": "48 h", "endpoint": "IC50", "result": "15 nM"}
